STK33 inh – human STK33 kinase inhibition; Q9BYT3; purified STK33, MBP phosphorylation, ADP-Glo luminescence; inhibition, % at 10 µM; 0.073% of 320,000 active;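 active = inhibition at or above 25%, using the most active replicate where run in duplicate; inactive = inhibition below 25%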
Rin1-Abl PPI inh – inhibitors of human Rin1-Abl protein interaction; 0.4% of 360,000 active; inhibition, % at 7.35 µM; AID 588664; P00519+Q13671; TR-FRET Rin1/Abl binding, biochemical; in the data active = inhibition above about 5%, passing the limit was not always enough
GSK3 alpha inh – blocks human GSK-3 alpha kinase. ADP-Glo luminescence, 60 min. 0.1% of 320,000 active. AID 2650. inhibition, % at 10 µM. P49840;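 active = more than half of replicates show inhibition above 20%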;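 note: GST-tagged GSK-3 alpha with peptide substrate and 25 µM ATP; 0% = DMSO neutral wells and 100% = GW8510 positive control wells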
GSK3beta inhib – blocks human GSK3beta kinase activity. GST-GSK3beta kinase, ADP-Glo luminescence, 60 min; active compounds read low. activity score (negative = inhibition), % at 10 µM. P49841. 0.038% of 300,000 active;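 active = more than half of replicate wells score below -50%, meaning over 50% inhibition versus plate controls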;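 note: 0% = median DMSO wells and -100% = median GW8510 positive control wells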
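Assay system: GST-fused GSK3beta enzyme, cell-free / Medium: Tris pH 7.5 buffer with MgCl2, DTT, BSA, heparin / Also added: peptide substrate plus 25 µM ATP (final) / Compound: 10 µM single point / Timing: kinase reaction with compound 60 min at room temperature / Detection: ADP-Glo luminescence / Benchmarks: DMSO neutral wells and GW8510 at 20 µM as positive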
Arr AP2 block – inhibitors of human beta-arrestin and AP2 interaction. FITC-arrestin peptide / GST-AP2 beads, flow cytometry; AP2 beta2 appendage carries R879A mutation. inhibition, % at 10 µM. 0.31% of 340,000 active. AID 504490;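 active = inhibition above a set limit, near 3 SD of compounds lacking own fluorescence, cut at about 54% in these data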;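 note: plate controls were DMSO wells for no effect and 5 µM unlabelled arrestin peptide for full effect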
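System: GST-tagged AP2 beta2-adaptin appendage (R879A) on 4 µm glutathione beads / Reagent: FITC-arrestin peptide, 50 nM / Detection: HyperCyt-sampled flow cytometry, FL1 channel, ex 488/em 535 nm / Timing: 12 min plus 1 h, RT / Buffer or medium: PBS plus Tween 20 (0.05%) and BSA (0.1%)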
Dyrk1A ADPGlo – Dyrk1A (rat) kinase inhibition; 0.43% of 310,000 active; inhibition, % at 12.5 µM; Q63470; ADP-Glo luminescence, NFATc1 peptide; in the data active = inhibition above about 50%;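 note: plate controls were vehicle with enzyme for no effect and no enzyme for full effect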
* hit, by the source's call; · = no result shown. The list is not random: actives were taken first. Their share in the collection is about 0.99%.

SMILES	STK33 inh	Rin1-Abl PPI inh	GSK3 alpha inh	GSK3beta inhib	Arr AP2 block	Dyrk1A ADPGlo
C=CCNc1nc(N)c(C(=O)c2ccc3c(c2)OCO3)s1	2.4	-1.4	79.2*	·	4.4	3.3
COC(=O)/C=C1\SC(=Nc2ccc(Cl)c(Cl)c2)NC1=O	-0.7	2.7	-2.8	0.3	-11.8	0.6
Oc1cc2c(cc1O)[C@H]1c3ccc(O)c(O)c3OC[C@@]1(O)C2	-0.9	31.4*	-1.7	·	23.3	8.5
COc1ccc2nc(NC(=O)CSc3n[nH]c(N)n3)sc2c1	15.0	-0.5	57.8*	-38.4	11.9	16.8
Cc1ccc(S(=O)(=O)N2CCN(C(=O)CSCc3ccc(C(C)C)cc3)CC2)cc1	1.2	3.7	-5.5	·	22.0	-5.2
CN(Cc1ccccc1C(F)(F)F)C(=O)C1CCC(=O)N(CC2CCCCC2)C1 (configuration not stated)	·	-0.8	·	·	·	·
CCCCCCCCCC[N+](C)(C)CC/C=C1/c2ccccc2Sc2ccc(Cl)cc21	32.4*	-3.0	5.1	-5.9	3.0	-4.2
CN(Cc1c(C(=O)N/N=C/c2ccc(O)cc2)nnn1-c1nonc1N)c1ccccc1	6.3	1.2	75.0*	2.0	24.1	37.3
CC(C)CNc1nc(N)c([N+](=O)[O-])c(NCC2CCCO2)n1 (configuration not stated)	1.2	0.8	58.9*	-36.5	3.3	-1.5
CC1(Cc2cc(Cl)ccc2C(F)(F)F)C(=O)Nc2cc(C(F)(F)F)ccc21 (configuration not stated)	·	0.2	·	·	·	·
COc1cc(C=C2C(=O)c3ccccc3C2=O)cc(OC)c1OC	0.4	-2.8	-1.0	-2.1	10.6	-7.6
COc1ccc(C(=O)NNC2=Nc3cccc4cccc2c34)cc1	-0.4	-1.9	0.4	3.8	14.7	-1.4
COc1ccc(OC)c(NC(=O)C2(C)CCN2C(=O)C2(c3ccccc3)CCCC2)c1 (configuration not stated)	·	1.5	·	·	·	·
COc1cccc(/C=C2/Sc3ccc(C(=O)NCCN4CCCC4)cc3NC2=O)c1	0.9	-5.6	0.9	-67.4*	1.7	17.6
Cc1cc(N2C(=O)c3ccc(C(=O)Nc4ccc(O)cc4C(=O)O)cc3C2=O)no1	32.5*	0.4	0.5	-1.0	0.1	-8.4
CCN(CC)CCNc1ncnc2c1sc1nc(N3CCOCC3)c3c(c12)CC(C)(C)SC3	1.1	17.5*	5.6	-2.0	5.9	23.2
COc1cc(/C=N/n2c(-c3n[nH]c4c3CCC4)n[nH]c2=S)ccc1O	40.5*	-2.5	15.9	-0.1	-1.9	-5.1
NC(=S)N=Nc1c(O)cc(O)c2[nH]c(=O)ccc12	·	14.5*	·	·	27.7	31.6
O=C(CSc1nnc(SCc2ccccc2)s1)N/N=C/c1ccc(C(=O)O)cc1	-1.4	-2.2	53.0*	-16.3	6.0	2.2
Cc1cc(-c2ccc(N=Nc3c(S(=O)(=O)O)cc4cc(S(=O)(=O)O)cc(N)c4c3O)c(C)c2)ccc1N=Nc1c(S(=O)(=O)O)cc2cc(S(=O)(=O)O)cc(N)c2c1O	66.0*	·	31.7	·	·	·
O=C(c1cccs1)N1CCN(c2nnc(-c3ccccc3)c3ccccc23)CC1	0.5	-2.7	-1.5	0.6	8.3	·
CCC(Sc1ccc2nnc(-c3ccc(OC)c(OC)c3)n2n1)C(=O)O (configuration not stated)	38.1*	-3.9	19.2	-0.1	6.1	2.1
COc1ccc2cc(C(N)=O)c(=Nc3ccc(C)cc3)oc2c1	0.5	-0.2	-0.4	5.9	1.2	30.8
CCC1(C)NC(=O)N(CC(=O)Nc2sc3c(c2C(=O)OC)CCCCC3)C1=O (configuration not stated)	1.1	2.9	-2.7	-6.4	·	0.5
Cc1cccc(N=c2oc3cc(O)ccc3cc2C(N)=O)c1	19.1	-2.1	55.8*	0.4	0.6	-5.6
SMILES	STK33 inh	Rin1-Abl PPI inh	GSK3 alpha inh	GSK3beta inhib	Arr AP2 block	Dyrk1A ADPGlo
O=S(=O)(O)c1cc(O)c2c(O)c(N=Nc3cc(Cl)ccc3O)c(S(=O)(=O)O)cc2c1	5.4	10.8*	8.6	-1.4	15.0	10.0
N#Cc1c(-c2ccccc2Cl)c2c([nH]c1=O)-c1ccccc1OC2	2.6	0.3	55.4*	-9.6	-18.9	1.5
CCOc1ccc(N2C(=O)C3Sc4[nH]c(=O)sc4C(c4ccc(OC)c(OC)c4)C3C2=O)cc1 (configuration not stated)	-3.1	-0.9	-2.2	0.3	-3.3	-3.7
Cc1ccc(S(=O)(=O)N2CCCN(C(C)c3nc4ccccc4c(=O)[nH]3)CC2)cc1 (configuration not stated)	-0.7	2.3	1.6	·	-0.2	·
CCOC(=O)C1CCCN(C(=O)c2ccc(-c3ccccc3)cc2)CC1 (configuration not stated)	·	0.8	·	·	·	·
C#CCOCCOCCOCCNc1nc(N2CCN(C(=O)CCCCCCCCCCNC(=O)[C@H]([C@@H](C)CC)n3cc(CCCCN=C(N)N)nn3)CC2)nc(N2CCN(C(=O)CCCCCCCCCCNC(=O)[C@H](CCCCN)n3cc(C[C@@H](C)CC)nn3)CC2)n1	29.6*	·	17.2	·	·	·
CN(C(=O)c1cccc(NC(=O)Cc2ccc(NC(=O)C3CCN(C(=O)CCc4ccccc4)CC3)cc2)c1)C1CCC1	·	1.1	·	·	2.0	2.3
O=C(COc1ccccc1Br)NC1CC1	1.6	-4.1	2.4	2.6	0.5	-11.5
CCn1c(SC(C)C(=O)OC)nnc1-c1c[nH]c2ccccc12 (configuration not stated)	1.6	-1.0	1.8	1.2	4.0	0.5
Cc1cc(C=C2C(=O)c3ccccc3C2=O)c(C)n1-c1cccc(C(=O)O)c1	43.5*	1.4	-0.7	-1.1	8.4	21.3
O=C1NC2c3ccccc3C(=O)N2c2c1cnn2-c1ccccc1 (configuration not stated)	28.0*	-1.6	11.6	-0.1	14.0	18.5
COC(=O)CSc1ccc2nnc(-c3ccc(F)cc3)n2n1	3.1	-3.1	60.3*	-77.6*	33.5	27.1
Cc1nnc(SCC(=O)NC2CCCC(C)C2C)n1N (configuration not stated)	-2.1	4.1	-2.4	·	-17.4	·
Cc1ccc(NC(=O)c2nccnc2C(=O)O)cc1C	-2.2	0.5	-1.5	-2.1	-1.0	-0.5
CC(=O)Oc1ccccc1C(=O)NC(C)CCc1ccccc1 (configuration not stated)	-0.8	-0.7	-2.0	0.1	38.0	-1.0
OCCN1CCN(c2nc(-c3ccccc3O)nc3ccccc23)CC1	39.9*	-4.7	4.8	-2.8	6.5	19.4
c1ccc(Nc2ccnc(Nc3ccccc3)n2)cc1	35.9*	-1.8	14.1	-0.5	1.0	38.1
CCc1nc(N)nc(N)c1-c1ccc(N(C)Cc2ccccc2)c([N+](=O)[O-])c1	·	-4.2	·	·	-33.4	-2.6
CCc1c(C)c(C#N)c2nc3ccccc3n2c1NCc1ccccn1	3.9	-2.8	81.4*	0.4	18.9	1.1
Nc1c(C(=O)NCC2CCCO2)sc2nc3c(c(-c4ccco4)c12)CC/C3=C\c1ccco1 (configuration not stated)	·	5.6*	·	·	56.2*	-3.8
COc1cccc2cc(-c3nc(-c4cccs4)cs3)c(=O)oc12	-0.3	-2.4	1.3	0.4	99.4*	-5.2
Nc1nonc1-n1nnc(C(=O)N/N=C/c2ccccc2F)c1-c1cccs1	2.3	-1.0	64.0*	-0.1	-14.6	36.2

Assay outcomes: PubChem BioAssay, several laboratories
